This is an account of results in ChEMBL document CHEMBL1123557, “N-substituted 1,2,3,4,4a,5,6,10b-octahydrobenzo[f]quinolines and 3-phenylpiperidines: effects on central dopamine and sigma receptors” (J Med Chem, 1987).

Activity calls are given as the source filed them. The calls are words filed in the database; no cut-off is given here. Where only a bound is given, the exact number is not on record here.

In general, IC50 refers to the concentration needed to halve the response being measured. For orientation: ED50 means the dose at which the effect has come halfway, by size or by number of responders.

The target of test [1] is D(2) dopamine receptor (Rattus norvegicus) (UniProt P61169). The experiment in a line: Tested in vivo for binding affinity against Dopamine receptor D2 using nonradiolabeled 5,6-di-n-Pr-ADTN. The format is organism-based. More on the design: concentration or dose not given beside the values.
D(2) dopamine receptor (Rattus norvegicus), sequence (P61169 whole entry): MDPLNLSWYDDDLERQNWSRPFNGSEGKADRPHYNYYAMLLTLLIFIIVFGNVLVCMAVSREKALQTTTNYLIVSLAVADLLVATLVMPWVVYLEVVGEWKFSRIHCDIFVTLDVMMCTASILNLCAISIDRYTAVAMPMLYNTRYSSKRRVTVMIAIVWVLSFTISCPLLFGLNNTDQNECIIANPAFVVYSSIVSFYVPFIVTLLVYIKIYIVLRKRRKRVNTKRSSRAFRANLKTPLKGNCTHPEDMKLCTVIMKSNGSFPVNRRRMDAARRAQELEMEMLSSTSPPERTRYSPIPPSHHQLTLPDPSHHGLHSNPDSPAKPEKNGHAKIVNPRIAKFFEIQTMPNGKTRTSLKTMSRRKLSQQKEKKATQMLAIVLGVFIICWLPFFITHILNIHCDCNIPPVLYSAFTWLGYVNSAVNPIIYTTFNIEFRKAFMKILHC
Test [2] addresses T1, D(2) dopamine receptor (Rattus norvegicus, UniProt P61169). Kind of test: Binding affinity against Dopamine receptor D2 using [3H]spiperone as radioligand. The procedure, abridged:
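Rat striatal membranes (male Sprague-Dawley, 150–250 g), washed three times in 50 mM Tris-HCl pH 7.7. 0.2–0.4 nM [3H]spiperone with 100 mM NaCl and 3 mM MgCl2, about 2 mg tissue, 15 min at 37 °C. Nonspecific binding defined with 1 μM haloperidol. Bound ligand collected by filtration onto PEI-treated glass fiber filters and counted by scintillation. Competition curves fitted iteratively.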

Test [3] has as its system Rattus norvegicus. The experiment in a line: post-synaptic dopaminergic effect was assessed by the increase in locomotor activity at 30 min time interval by 25 umol/kg dosage administration. The format is functional.
Test [4] deals with Sigma non-opioid intracellular receptor 1 (Rattus norvegicus, UniProt Q9R0C9). The experiment in a line: In vitro for binding affinity against sigma receptor using [3H](+)-3-PPP as radioligand. The method in brief:
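Whole rat brain membranes (male Sprague-Dawley) in 50 mM Tris-HCl pH 8.0. Nonspecific binding defined with 1 μM haloperidol. Rapid filtration onto PEI-treated glass fiber filters, scintillation counting. IC50 from iterative curve fitting.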

Test [5] deals with Dopamine D2 receptor (Rattus norvegicus). Kind of test: Effective dose required for DOPA accumulation (presynaptic dopaminergic effect) in rat.
Test [6] relates to Rattus norvegicus. Kind of test: post-synaptic dopaminergic effect was assessed by the increase in locomotor activity at 30 min time interval by 14 umol/kg dosage administration. The format is functional.
The species named for test [7] is Rattus norvegicus. Kind of test: Effective dose required for DOPA accumulation (presynaptic dopaminergic effect) in rat; I is inactive. Format: functional, organism-based. The method in brief:
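Male Sprague-Dawley rats (200–300 g); drug in saline given sc. DOPA measured by HPLC with electrochemical detection in each brain area. Dose-response curves used four to six dose levels per substance and area.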

Test [8] has as its system Rattus norvegicus. Kind of test: post-synaptic dopaminergic effect was assessed by the increase in locomotor activity at 30 min time interval by 50 umol/kg dosage administration. Format: functional.
Test [9] relates to Rattus norvegicus. Kind of test: post-synaptic dopaminergic effect was assessed by the increase in locomotor activity at 30 min time interval by 106 umol/kg dosage administration. The format is functional.
The test system of test [10] is Rattus norvegicus. Kind of test: post-synaptic dopaminergic effect was assessed by the increase in locomotor activity at 30 min time interval by 3.1 umol/kg dosage administration. The format is functional.
Test [11] has as its system Rattus norvegicus. The experiment in a line: post-synaptic dopaminergic effect was assessed by the increase in locomotor activity at 30 min time interval by 53 umol/kg dosage administration. The format is functional.
The test system of test [12] is Rattus norvegicus. Kind of test: post-synaptic dopaminergic effect was assessed by the increase in locomotor activity at 30 min time interval by 1.06 umol/kg dosage administration. The format is functional.
The subject of test [13] is Rattus norvegicus. The experiment in a line: post-synaptic dopaminergic effect was assessed by the increase in locomotor activity at 30 min time interval by 100 umol/kg dosage administration. The format is functional.
Test [14] has as its target T1, D(2) dopamine receptor. The experiment in a line: Compound was tested in vivo for binding affinity against D2 receptor using nonradiolabeled 5,6-di-n-Pr-ADTN. Format: organism-based.

T1 sequence (P61169 whole entry): as above
Sigma non-opioid intracellular receptor 1, sequence (Q9R0C9 whole entry): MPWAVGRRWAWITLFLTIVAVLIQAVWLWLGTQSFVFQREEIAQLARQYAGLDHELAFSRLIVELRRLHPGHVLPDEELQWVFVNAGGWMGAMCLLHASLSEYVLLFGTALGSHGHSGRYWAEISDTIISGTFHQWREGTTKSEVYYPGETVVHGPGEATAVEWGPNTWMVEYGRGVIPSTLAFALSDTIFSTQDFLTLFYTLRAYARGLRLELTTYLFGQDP

Take `Oc1cccc2c1CCC1C2CCCN1CCc1ccccc1` (racemic): the Control in test [1] amounted to 67%. In addition, the results for the 50% inhibitory concentration (IC50) in test [2] and in test [4] were 6 nM and 65 nM, respectively. This compound returned an Accumulated counts in [3] of 143. Further, the 50% effect level in test [5] (ED50) was put at a dose of 0.043 µmol/kg.
For `CCCN1CCCC2c3cc(O)ccc3CCC21` (stereo in doubt; form 1), it took a dose of 0.25 µmol/kg to reach the 50% effect level in test [5] (ED50).
For the compound `Oc1cccc([C@H]2CCCN(CCc3ccccc3)C2)c1`, the IC50 in test [2] was determined as 1240 nM; in test [4], 8 nM. In test [6], this compound yielded an Accumulated counts of 26.
Consider `CCCN1CCCC2c3ccc(O)cc3CCC21` (racemic; 30) [listing 1 of 2 here], for which the ED50 entry in [7] was “inactive”.
In the case of `CCCCN1CCCC2c3cc(O)ccc3CCC21` (racemic; 23) [listing 1 of 2 here], the values for the IC50 in [2] and in [4] were 2990 nM and 10 nM, respectively. The compound also showed an Accumulated counts in test [8] of 75.
Turning to `Oc1ccc2c(c1)C1CCCNC1CC2` (racemic; 18) [listing 1 of 2 here], the figures for the IC50 in [2] and in test [4] were 895 nM and 1940 nM, respectively. The Accumulated counts in test [9] is 10.
Turning to `CCCCN1CCCC2c3cc(O)ccc3CCC21` (racemic; 23) [listing 2 of 2 here], the ED50 entry in [7] was “inactive”.
As to `CCCN1CCCC2c3cc(O)ccc3CCC21` (racemic; 21) [listing 1 of 2 here], in test [1], the Control is 68%. It took a dose of 0.008 µmol/kg to reach the 50% effect level in test [5] (ED50).
`Oc1ccc2c(c1)C1CCCNC1CC2` (racemic; 31) [listing 1 of 2 here]: the ED50 result in test [7] was “inactive”.
In the case of `CCCCN1CCCC2c3cccc(O)c3CCC21` (racemic), the Control in test [1] is 57%. Further, the half-maximal inhibitory concentration (IC50) came to 38 nM in test [2] and 23 nM in test [4]. This compound returned an Accumulated counts in [10] of 196. Besides, the 50% effect level in test [5] (ED50) was put at a dose of 0.08 µmol/kg.
In the case of `CC(C)N1CCC[C@H](c2cccc(O)c2)C1`, the IC50 in test [2] stood at 12100 nM; in test [4], 247 nM. The compound also registered an Accumulated counts in [11] of 49.
Turning to `Oc1ccc2c(c1)C1CCCNC1CC2` (racemic; 31) [listing 2 of 2 here], the IC50 in [2] is 30400 nM; in test [4] it was 11600 nM.
For `COc1ccc2c(c1)C1CCCN(CCc3ccccc3)C1CC2` (racemic) the same measures were 435 nM and 14 nM.
In the case of `CCCN1CCCC2c3cc(O)ccc3CCC21` (racemic; 32) [listing 1 of 2 here], in test [7], the ED50 entry is “inactive”.
Compound `CCN1CCCC2c3cc(O)ccc3CCC21` (racemic) yielded a Control in [1] of 57%. Further, the IC50 in [2] came out at 110 nM; in [4], 70 nM. For the same compound, the Accumulated counts in [12] worked out at 47. The compound further returned a median effective dose (ED50) in test [5] of 0.017 µmol/kg.
Take `Oc1cccc2c1CCC1NCCCC21` (racemic): the figures for the IC50 in test [2] and in test [4] were 7500 nM and 14900 nM, respectively. The ED50 result in test [7] was “inactive”. Further, in test [9], the Accumulated counts turned out to be 10.
`CN1CCCC2c3cccc(O)c3CCC21` (racemic): the Control in [1] came out at 33%. The IC50 in [2] came to 114 nM; in test [4], 610 nM. The compound further had an Accumulated counts in test [13] of 40.
With `CCCN1CCCC(c2ccc(O)cc2)C1` (centres undefined), the IC50 in test [2] was 13000 nM; in test [4] it was 276 nM. Also, the ED50 result in test [7] is “inactive”.
Take `CCCN1CCC[C@@H]2c3cccc(O)c3CC[C@@H]21`: the concentration for half-maximal inhibition (IC50) in [2] amounted to 160 nM; in [4] it was 48 nM. The compound also showed an Accumulated counts in [10] of 59.
Take `CCN1CCCC2c3cccc(O)c3CCC21` (racemic): in [1], the Control stood at 54%. Besides, the figures for the IC50 in test [2] and in [4] were 102 nM and 236 nM, respectively. For the same compound, the Accumulated counts in test [10] is listed as 19.
As for `CN1CCCC(c2cccc(O)c2)C1` (centres undefined), the IC50 turned out to be 1950 nM in test [2] and 1910 nM in [4]. Further, the Accumulated counts in test [13] is reported as 36.
`CCCN1CCC[C@H]2c3cccc(O)c3CC[C@@H]21`: the IC50 in test [2] came to 34 nM; in [4] it was 438 nM. The compound further came in with an Accumulated counts in [10] of 78.
In the case of `CCCN1CCCC2c3cccc(O)c3CCC21` (racemic), the IC50 in test [14] came out at 63 nM. Also, the Accumulated counts in test [10] is on record as 163.
`CCCN1CCCC2c3ccc(O)cc3CCC21` (racemic; 30) [listing 2 of 2 here]: the IC50 in test [2] was 13000 nM; in [4] it was 40 nM.
`CCCN1CCC[C@@H]2c3cccc(O)c3CC[C@@H]21` (racemic) [listing 1 of 2 here]: in test [7], the ED50 entry is “inactive”.
In the case of `CCCN1CCCC2c3ccc(O)cc3CCC21` (racemic; 17), the half-inhibitory concentration (IC50) in test [2] is 730 nM; in [4] it was 10 nM.
On to `Oc1ccc2c(c1)C1CCCN(Cc3ccccc3)C1CC2` (racemic), for which the IC50 in test [2] came out at 3440 nM; in [4] it was 11 nM. The ED50 entry in test [7] is “inactive”. For the same compound, in test [8], the Accumulated counts was 78.
As for `CCCN1CCC[C@H]2c3cccc(O)c3CC[C@H]21`, the IC50 in test [2] was greater than 100000 nM; in test [4] it was 197 nM. The ED50 entry in test [7] was “inactive”.
In turn, `CN1CCCC2c3cc(O)ccc3CCC21` (racemic) had a Control in test [1] of 57%. The values for the IC50 in test [2] and in test [4] were 265 nM and 221 nM, respectively. The compound also displayed an Accumulated counts in test [9] of 60. The compound also yielded an ED50 in [5] of 0.4 µmol/kg.
In the case of `Oc1cccc2c1CC[C@H]1NCCC[C@H]21`, the IC50 was determined as 1550 nM in [2] and 2370 nM in test [4].
`CCCN1CCCC2c3cc(O)ccc3CCC21` (racemic; 21) [listing 2 of 2 here]: the figures for the 50% inhibitory concentration (IC50) in [2] and in test [4] were 101 nM and 19 nM, respectively. Moreover, in test [12], the Accumulated counts stood at 188.
As for `CCCN1CCCC2c3cc(O)ccc3CCC21` (racemic; 32) [listing 2 of 2 here], the IC50 was 6700 nM in [2] and 66 nM in [4].
As for `Oc1ccc2c(c1)C1CCCN(CCc3ccccc3)C1CC2` (racemic), the figures for the IC50 in [2] and in test [4] were 990 nM and 27 nM, respectively. The ED50 result in [7] was “inactive”. In test [3], the Accumulated counts came to 72.
`CCCCN1CCCC2c3cc(OC)ccc3CCC21` (racemic): the IC50 was 3840 nM in [2] and 5 nM in [4]. In addition, the ED50 result in [7] is “inactive”. The compound further came in with an Accumulated counts in test [8] of 135.
The compound `CCCCN1CCC[C@@H](c2cccc(O)c2)C1` came in with a Control in test [1] of 43%. The half-maximal inhibitory concentration (IC50) in [2] came out at 275 nM; in test [4], 31 nM. Moreover, the Accumulated counts in [11] is 63.
In the case of `CCCN1CCCC2c3c(O)cccc3CCC21` (racemic), the IC50 is 61800 nM in [2] and 1930 nM in [4]. Further, in test [7], the ED50 result is “inactive”.
On to `CCCN1CCCC2c3cc(O)ccc3CCC21` (stereo in doubt; form 2) [listing 1 of 2 here], for which the half-inhibitory concentration (IC50) came out at 25 nM in [2] and 21 nM in [4]. For the same compound, the Accumulated counts in [12] worked out at 155.
Regarding `CCCN1CCC[C@@H]2c3cccc(O)c3CC[C@@H]21` (racemic) [listing 2 of 2 here], the IC50 is 2100 nM in test [2] and 416 nM in [4].
In test [5], `CCCN1CCCC2c3cc(O)ccc3CCC21` (stereo in doubt; form 2) [listing 2 of 2 here] had an ED50 of 0.004 µmol/kg.
For the compound `CCCCN1CCC[C@H](c2cccc(O)c2)C1`, the Control in test [1] came out at 74%. The IC50 was found to be 2670 nM in test [2] and 9 nM in test [4]. Also, the Accumulated counts in test [6] worked out at 180.
In test [2], `COc1ccc2c(c1)C1CCCN(Cc3ccccc3)C1CC2` (racemic) returned a 50% inhibitory concentration (IC50) of 5520 nM. Moreover, the ED50 result in test [7] was “inactive”. The compound further displayed an Accumulated counts in test [8] of 21.
The compound `Oc1ccc2c(c1)C1CCCNC1CC2` (racemic; 18) [listing 2 of 2 here] returned a Control in test [1] of 90%.
On to `Oc1cccc2c1CC[C@@H]1NCCC[C@@H]21`, for which the half-maximal inhibitory concentration (IC50) turned out to be 92 nM in test [2] and 3610 nM in test [4].
